This note sets out measurements from the RNAGym collection of RNA variant scans (doi:10.1002/anie.201605470).

To fix the notation:
B1: Osa-1-4 twister ribozyme (parent)
chain: CCGCCUAACACUGCCAAUGCCGGUCCCAAGCCCGGAUAAAAGUGGAGGGGGCGG

The variants in this series derive from B1. Nature of the series: self-cleavage, relative activity (ratio to wild type); higher = more cleavage; co-transcriptional. A digest of the protocol: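 A DNA template for a 54-nucleotide Oryza sativa twister ribozyme was synthesised with 97 % wild-type base and 1 % of each other base at the 48 positions downstream of the cleavage site. It was transcribed in vitro for 2 h at 37 °C, allowing co-transcriptional self-cleavage, then reverse-transcribed with a template-switching oligonucleotide, PCR-amplified and deep-sequenced. Cleavage status was scored from reads with or without upstream sequence. Relative activity is fraction cleaved normalised to wild type.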
U12C U18C: the self-cleavage came to 0.38.

As to U12C U18G, the self-cleavage was determined as 0.61. The same measure for U12C U18A: 0.46.

Regarding G13U G30A, the self-cleavage worked out at 0.01. Consider G13U G30C, for which the self-cleavage was determined as 0.01. With G13U G30U the figure was 0.01; with C14A C15A, 0.07; with C14A C15G, 0.05. The same measure for C14A C15U: 0.05; for C11U U18C: 0.71.

Take C11U U18G: the self-cleavage came out at 0.7.

As for C11U U18A, the self-cleavage was determined as 0.85. The same measure for C11U U12A: 0.6. The same measure for C11U U12G: 0.37; for C11U U12C: 0.47.

For the variant G13U G53U, the self-cleavage came to 0.02. The same measure for G13U G53A: 0.03. The same measure for G13U G53C: 0.01.

With G13A G45U, the self-cleavage amounted to 0.02.

In the case of G13A G45C, the self-cleavage is 0.02. G13A G45A: the self-cleavage was 0.03. With G13C G54A the figure was 0.03; with G13C G54U, 0.04; with G13C G54C, 0.02. The same measure for G13U G51C: 0.01; for G13U G51U: 0.02; for G13U G51A: 0.02. The same measure for U12A U24G: 0.03. As for U12A U24A, the self-cleavage stood at 0.07. With U12A U24C the figure was 0.08; with C14A G47C, 0.03; with C14A G47A, 0.04. With C14A G47U, the self-cleavage came to 0.05. U12G U24A: the self-cleavage was found to be 0.05.

As for U12G U24C, the self-cleavage came out at 0.04.

Take U12G U24G: the self-cleavage is 0.04. The same measure for G13A G47A: 0.04; for G13A G47C: 0.03; for G13A G47U: 0.03. The same measure for G13U G34A: 0.02; for G13U G34C: 0.03; for G13U G34U: 0.03. With U12G U18C the figure was 0.28. Regarding U12G U18G, the self-cleavage is 0.59. The same measure for U12G U18A: 0.39; for G13U G50U: 0.03. The same measure for G13U G50A: 0.03. With G13U G50C the figure was 0.02; with G13C U18C, 0.04. Turning to G13C U18A, the self-cleavage worked out at 0.03.

For the variant G13C U18G, the self-cleavage came to 0.05. With C14A G50A the figure was 0.09. For G13C U43C, the self-cleavage was 0.02. With G13C U43A the figure was 0.03; with G13C U43G, 0.03; with C14A C33U, 0.06. The same measure for C14A C33A: 0.03. The same measure for C14A C33G: 0.01; for G13A G34A: 0.09; for G13A G34C: 0.05.

Consider G13A G34U, for which the self-cleavage was 0.05. With G13A U12G the figure was 0.09; with G13A U12A, 0.07.

On to G13A U12C, for which the self-cleavage stood at 0.04. With G13A U18A the figure was 0.09; with G13A U18G, 0.24. The same measure for G13A U18C: 0.1. With C14A G13A the figure was 0.03. As to C14A G13C, the self-cleavage is 0.02. In the case of C14A G13U, the self-cleavage was determined as 0.02. With G13U G19U the figure was 0.04.

As to G13U G19A, the self-cleavage amounted to 0.03. Consider G13U G19C, for which the self-cleavage was determined as 0.01.

Consider G13C G44U, for which the self-cleavage was 0.03. With G13C G44C the figure was 0.03. The same measure for G13C G44A: 0.02. The same measure for C11U G49C: 0.08; for C11U G49U: 0.09. In the case of C14A C9U, the self-cleavage was determined as 0.06. The same measure for C14A C9G: 0.06. The same measure for C14A C9A: 0.03; for C11U G50U: 0.88.

Consider C11U G50A, for which the self-cleavage stood at 0.44.

Regarding C11U G50C, the self-cleavage stood at 0.72. With U12C U24G the figure was 0.03; with U12C U24A, 0.05; with U12C U24C, 0.06.

For the variant G13C G22C, the self-cleavage was 0.01.

As to G13C G22U, the self-cleavage turned out to be 0.02. With G13C G22A the figure was 0.03. Take G13C G50U: the self-cleavage was 0.02.

G13C G50C: the self-cleavage amounted to 0.02. With G13C G50A, the self-cleavage turned out to be 0.03. The same measure for C14A G30U: 0.62; for C14A G30C: 0.03. The same measure for C14A G30A: 0.02; for C14A G42A: 0.05. The same measure for C14A G42C: 0.05.

For C14A G42U, the self-cleavage came out at 0.03.

For the variant G13C G42A, the self-cleavage worked out at 0.03.

With G13C G42C, the self-cleavage came to 0.02. G13C G42U: the self-cleavage is 0.01. With U12G U43A the figure was 0.08.

Turning to U12G U43G, the self-cleavage was 0.1.

On to U12G U43C, for which the self-cleavage stood at 0.08. Take G13U U24A: the self-cleavage worked out at 0.01.

Consider G13U U24G, for which the self-cleavage worked out at 0.02.

With G13U U24C, the self-cleavage was 0.03. With G13A U37G the figure was 0.17; with G13A U37A, 0.13.

Consider G13A U37C, for which the self-cleavage came to 0.12.

In the case of C14A C31G, the self-cleavage was 0.02. With C14A C31U the figure was 0.04; with C14A C31A, 0.03. Turning to C14A, the self-cleavage worked out at 0.13. Take G13U G44A: the self-cleavage stood at 0.03. The same measure for G13U G44C: 0.03; for G13U G44U: 0.04. With C14A C21A the figure was 0.08. With C14A C21U the figure was 0.09. As for C14A C21G, the self-cleavage worked out at 0.03. The same measure for G13C G23U: 0.02; for G13C G23A: 0.02. With G13C G23C the figure was 0.01; with G13U G48A, 0.01. With G13U G48C the figure was 0.01.

For the variant G13U G48U, the self-cleavage amounted to 0.01. With C14A G48C the figure was 0.02. The same measure for C14A G48A: 0.02; for C14A G48U: 0.02. The same measure for G13A G48C: 0.03; for G13A G48U: 0.02. As to G13A G48A, the self-cleavage is 0.03. The same measure for G13A G54A: 0.07; for G13A G54U: 0.2.

G13A G54C: the self-cleavage came out at 0.06. For C14A G23C, the self-cleavage was 0.02. With C14A G23U the figure was 0.02; with C14A G23A, 0.05.

For G13C G49C, the self-cleavage came to 0.01.

On to G13C G49U, for which the self-cleavage was found to be 0.01. With G13C G49A the figure was 0.01. The same measure for G13U G22C: 0.01; for G13U G22A: 0.03. With G13U G22U, the self-cleavage worked out at 0.02. The same measure for G13U U37C: 0.03; for G13U U37A: 0.02. With G13U U37G the figure was 0.04. For the variant G13A G50A, the self-cleavage is 0.14. Consider G13A G50U, for which the self-cleavage was found to be 0.08.

For G13A G50C, the self-cleavage was determined as 0.06. With G13A G35C the figure was 0.05; with G13A G35A, 0.12. With G13A G35U the figure was 0.08; with G13A G22U, 0.04.

Consider G13A G22C, for which the self-cleavage worked out at 0.03. G13A G22A: the self-cleavage amounted to 0.07. The same measure for C11U G53U: 0.14; for C11U G53A: 0.62; for C11U G53C: 0.07.

As for G13C U12A, the self-cleavage was 0.03.

Turning to G13C U12C, the self-cleavage came out at 0.03. The same measure for G13C U12G: 0.56; for G13A G30U: 0.02. With G13A G30C the figure was 0.02; with G13A G30A, 0.03; with G13C G34U, 0.03.
